Converted amounts (≈) assume the structure as drawn.
Experiments:
Type in all cases: functional
Streptococcus pneumoniae [1] = assay: Antibacterial activity against Streptococcus pneumoniae ATCC 49619 by agar dilution method; details: ATCC49619
Outline: (§1)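 MIC determined by agar dilution on Mueller–Hinton agar against reference strains.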

Streptococcus pyogenes [2] = assay: Antibacterial activity against Streptococcus pyogenes ATCC 8668 by agar dilution method
Outline: (§2)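 MIC measured by agar dilution on Mueller–Hinton agar. Strains were a reference culture and clinically isolated strains. The pneumococcal isolates were penicillin-susceptible clinical isolates.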

Streptococcus pyogenes [3] = assay: Antibacterial activity against Streptococcus pyogenes isolate 2 by agar dilution method; outline: as §2
Staphylococcus aureus [4] = assay: Antibacterial activity against methicillin-resistant Staphylococcus aureus 2 by agar dilution method
Outline: (§3)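 MIC determined by agar dilution on Mueller–Hinton agar against clinical strains of methicillin-resistant S. aureus.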

Staphylococcus aureus [5] = assay: Antibacterial activity against methicillin-resistant Staphylococcus aureus 1 by agar dilution method; outline: as §3
Streptococcus pyogenes [6] = assay: Antibacterial activity against Streptococcus pyogenes isolate 1 by agar dilution method; outline: as §2
Streptococcus pneumoniae [7] = assay: Antibacterial activity against penicillin intermediate-resistant Streptococcus pneumoniae isolate I1 by agar dilution method
Outline: (§4)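 MIC determined by agar dilution on Mueller–Hinton agar against clinically isolated penicillin-intermediate-resistant S. pneumoniae.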

Staphylococcus aureus [8] = assay: Antibacterial activity against methicillin-susceptible Staphylococcus aureus isolate 2 by agar dilution method
Outline: (§5)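 MIC determined by agar dilution on Mueller–Hinton agar against clinically isolated methicillin-susceptible S. aureus.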

Staphylococcus aureus [9] = assay: Antibacterial activity against methicillin-susceptible Staphylococcus aureus ATCC 29213 by agar dilution method; outline: as §1
Streptococcus pyogenes [10] = assay: Antibacterial activity against Streptococcus pyogenes isolate 3 by agar dilution method; outline: as §2
Staphylococcus aureus [11] = assay: Antibacterial activity against methicillin-susceptible Staphylococcus aureus isolate 1 by agar dilution method; outline: as §5
Streptococcus pneumoniae [12] = assay: Antibacterial activity against penicillin intermediate-resistant Streptococcus pneumoniae isolate I2 by agar dilution method; outline: as §4
Streptococcus pneumoniae [13] = assay: Antibacterial activity against penicillin intermediate-resistant Streptococcus pneumoniae isolate I3 by agar dilution method; outline: as §4
Streptococcus pneumoniae [14] = assay: Antibacterial activity against penicillin-susceptible Streptococcus pneumoniae isolate S1 by agar dilution method; outline: as §2
Staphylococcus aureus [15] = assay: Antibacterial activity against methicillin-susceptible Staphylococcus aureus isolate 3 by agar dilution method; outline: as §5
Streptococcus pneumoniae [16] = assay: Antibacterial activity against penicillin-susceptible Streptococcus pneumoniae isolate S2 by agar dilution method; outline: as §2
Staphylococcus aureus [17] = assay: Antibacterial activity against methicillin-resistant Staphylococcus aureus 3 by agar dilution method; outline: as §3

Row | SMILES | MIC (Streptococcus pneumoniae [1]) [µg/mL] | MIC (Streptococcus pyogenes [2]) [µg/mL] | MIC (Streptococcus pyogenes [3]) [µg/mL] | MIC (Staphylococcus aureus [4]) [µg/mL] | MIC (Staphylococcus aureus [5]) [µg/mL] | MIC (Streptococcus pyogenes [6]) [µg/mL] | MIC (Streptococcus pneumoniae [7]) [µg/mL] | MIC (Staphylococcus aureus [8]) [µg/mL] | MIC (Staphylococcus aureus [9]) [µg/mL] | MIC (Streptococcus pyogenes [10]) [µg/mL] | MIC (Staphylococcus aureus [11]) [µg/mL] | MIC (Streptococcus pneumoniae [12]) [µg/mL] | MIC (Streptococcus pneumoniae [13]) [µg/mL] | MIC (Streptococcus pneumoniae [14]) [µg/mL] | MIC (Staphylococcus aureus [15]) [µg/mL] | MIC (Streptococcus pneumoniae [16]) [µg/mL] | MIC (Staphylococcus aureus [17]) [µg/mL]
1 | CC[C@H]1OC(=O)[C@H](C)C(=O)[C@H](C)[C@@H](O[C@@H]2O[C@H](C)C[C@H](N(C)C)[C@H]2O)[C@](C)(OC)C[C@@H](C)/C(=N\OC/C=C/c2cccc(OC)c2)[C@H](C)[C@@H](O)[C@]1(C)O | 1 (≈ 1.34 µM) | 1 (≈ 1.34 µM) | 1 (≈ 1.34 µM) | 128 (≈ 171 µM) | 128 (≈ 171 µM) | 0.25 (≈ 0.334 µM) | 64 (≈ 85.5 µM) | 2 (≈ 2.67 µM) | 2 (≈ 2.67 µM) | 1 (≈ 1.34 µM) | 2 (≈ 2.67 µM) | 1 (≈ 1.34 µM) | 64 (≈ 85.5 µM) | 0.25 (≈ 0.334 µM) | 2 (≈ 2.67 µM) | 0.25 (≈ 0.334 µM) | 2 (≈ 2.67 µM)
2 | CC[C@H]1OC(=O)[C@H](C)C(=O)[C@H](C)[C@@H](O[C@@H]2O[C@H](C)C[C@H](N(C)C)[C@H]2O)[C@](C)(OC)C[C@@H](C)/C(=N\OC/C=C/c2ccc(OC)c(OC)c2)[C@H](C)[C@@H](O)[C@]1(C)O | 0.25 (≈ 0.321 µM) | 0.25 (≈ 0.321 µM) | 0.25 (≈ 0.321 µM) | 128 (≈ 164 µM) | 128 (≈ 164 µM) | 0.06 (≈ 0.077 µM) | 32 (≈ 41.1 µM) | 1 (≈ 1.28 µM) | 1 (≈ 1.28 µM) | 0.25 (≈ 0.321 µM) | 0.5 (≈ 0.642 µM) | 0.5 (≈ 0.642 µM) | 0.5 (≈ 0.642 µM) | 0.06 (≈ 0.077 µM) | 1 (≈ 1.28 µM) | 0.06 (≈ 0.077 µM) | 1 (≈ 1.28 µM)
3 | CC[C@H]1OC(=O)[C@H](C)C(=O)[C@H](C)[C@@H](O[C@@H]2O[C@H](C)C[C@H](N(C)C)[C@H]2O)[C@](C)(OC)C[C@@H](C)/C(=N\OC/C=C/c2cccnc2)[C@H](C)[C@@H](O)[C@]1(C)O | 0.125 (≈ 0.174 µM) | 0.25 (≈ 0.347 µM) | 0.06 (≈ 0.0833 µM) | 128 (≈ 178 µM) | 128 (≈ 178 µM) | 0.06 (≈ 0.0833 µM) | 64 (≈ 88.9 µM) | 0.25 (≈ 0.347 µM) | 0.5 (≈ 0.695 µM) | 0.06 (≈ 0.0833 µM) | 0.25 (≈ 0.347 µM) | 0.25 (≈ 0.347 µM) | 0.06 (≈ 0.0833 µM) | 0.06 (≈ 0.0833 µM) | 0.25 (≈ 0.347 µM) | 0.06 (≈ 0.0833 µM) | 0.5 (≈ 0.695 µM)
4 | CC[C@H]1OC(=O)[C@H](C)C(=O)[C@H](C)[C@@H](O[C@@H]2O[C@H](C)C[C@H](N(C)C)[C@H]2O)[C@](C)(OC)C[C@@H](C)/C(=N\OC/C=C/c2cncc3ccccc23)[C@H](C)[C@@H](O)[C@]1(C)O | 0.25 (≈ 0.325 µM) | 0.25 (≈ 0.325 µM) | 0.25 (≈ 0.325 µM) | 128 (≈ 166 µM) | 128 (≈ 166 µM) | 0.06 (≈ 0.0779 µM) | 32 (≈ 41.6 µM) | 0.5 (≈ 0.649 µM) | 1 (≈ 1.3 µM) | 0.25 (≈ 0.325 µM) | 1 (≈ 1.3 µM) | 0.5 (≈ 0.649 µM) | 1 (≈ 1.3 µM) | 0.25 (≈ 0.325 µM) | 0.5 (≈ 0.649 µM) | 0.25 (≈ 0.325 µM) | 0.5 (≈ 0.649 µM)
5 | CC[C@H]1OC(=O)[C@H](C)C(=O)[C@H](C)[C@@H](O[C@@H]2O[C@H](C)C[C@H](N(C)C)[C@H]2O)[C@](C)(OC)C[C@@H](C)/C(=N\OC/C=C/c2cncnc2)[C@H](C)[C@@H](O)[C@]1(C)O | 0.25 (≈ 0.347 µM) | 0.25 (≈ 0.347 µM) | 0.25 (≈ 0.347 µM) | 128 (≈ 178 µM) | 128 (≈ 178 µM) | 0.06 (≈ 0.0832 µM) | 128 (≈ 178 µM) | 0.5 (≈ 0.694 µM) | 0.5 (≈ 0.694 µM) | 0.25 (≈ 0.347 µM) | 0.5 (≈ 0.694 µM) | 0.5 (≈ 0.694 µM) | 1 (≈ 1.39 µM) | 0.125 (≈ 0.173 µM) | 0.5 (≈ 0.694 µM) | 0.125 (≈ 0.173 µM) | 0.5 (≈ 0.694 µM)
6 | CC[C@H]1OC(=O)[C@H](C)C(=O)[C@H](C)[C@@H](O[C@@H]2O[C@H](C)C[C@H](N(C)C)[C@H]2O)[C@](C)(OC)C[C@@H](C)/C(=N\OC/C=C/c2ccc(OC)cc2)[C@H](C)[C@@H](O)[C@]1(C)O | 0.5 (≈ 0.668 µM) | 0.5 (≈ 0.668 µM) | 0.5 (≈ 0.668 µM) | 126 (≈ 168 µM) | 128 (≈ 171 µM) | 0.25 (≈ 0.334 µM) | 64 (≈ 85.5 µM) | 1 (≈ 1.34 µM) | 2 (≈ 2.67 µM) | 0.5 (≈ 0.668 µM) | 2 (≈ 2.67 µM) | 0.5 (≈ 0.668 µM) | 0.5 (≈ 0.668 µM) | 0.25 (≈ 0.334 µM) | 1 (≈ 1.34 µM) | 0.25 (≈ 0.334 µM) | 2 (≈ 2.67 µM)
